Screens (PubChem BioAssay)
core dimer inh – inhibitors of HCV core protein dimerization, primary screen, biochemical, TR-FRET, high-throughput; 300,000 compounds, 0.33% hits; TR-FRET GST/Flag-core106 dimerization, 1536-well; inhibition, % at 5 µM;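 active means inhibition above the mean of all tested compounds plus 3 SD, set per screening campaign, cut at about 45% in these data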
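System: GST/Flag-tagged HCV core106 proteins. Incubation: compound-protein-antibody incubation 4 h at 22.5 °C. Technique: HTRF with 340 nm excitation, 617/671 nm emission. Medium: KF-containing HEPES buffer, pH 7.45, DTT, CHAPS, BSA. Read-out: inhibition (%) from 671 over 617 nm ratio. Also added: Eu(K)-anti-GST 90 ng/mL plus XL665-anti-Flag 1 µg/mL.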
Fh CTSL1 inh – Fasciola hepatica cathepsin L1 inhibitors, primary screen, counter-screen for PFM18AAP inhibitor project, biochemical, QFRET, fluorogenic peptide substrate | 300,000 compounds, 0.49% hits | inhibition, % at 5.96 µM | recombinant F. hepatica cathepsin L1, Z-Leu-Arg-MCA fluorescence;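 active means inhibition above the mean of all tested compounds plus 3 SD, set per screening campaign, cut at about 17% in these data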
ARFGAP1 inh – inhibitors of rat ARFGAP1 GAP activity, primary screen, biochemical, fluorescence polarization, GDP tracer. AID 651572, 2012. inhibition, % at 16.5 µM. Arfgap1-stimulated ARF1 GTP hydrolysis, GDP FP detection. 360,000 compounds, 0.26% hits;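 active means inhibition above a per-plate limit, mean inhibition of low control wells plus 3 SD, cut at about 25% in these data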
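Material – truncated rat Arfgap1 GAP domain · Buffer or medium – HEPES-based buffer, pH 7.5 · Reagent – human ARF1(Δ1-17)-GTP substrate · Dosing – 16.5 µM single point, 1.26% DMSO · Schedule – GTP hydrolysis reaction 2 h at 25 °C · Technique – GDP detection by fluorescence polarization · Benchmarks – No-Arfgap1 wells (100%) versus DMSO full-reaction wells (0%) · Repeats – single replicate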
NPR2 activator – human GC-B receptor activators, primary screen, HEK293 GC-B cells, cGMP TR-FRET, EC30 CNP; 370,000 compounds, 0.11% hits; Atrial natriuretic peptide receptor 2 (Homo sapiens), P20594; 0% at EC30 CNP, 100% saturating CNP; activation, % at 10 µM;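 active means activation at 10 µM reaching about 35% in either raw or pattern-adjusted values, limit read from the data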
Target sequence (P20594 whole entry, looked up): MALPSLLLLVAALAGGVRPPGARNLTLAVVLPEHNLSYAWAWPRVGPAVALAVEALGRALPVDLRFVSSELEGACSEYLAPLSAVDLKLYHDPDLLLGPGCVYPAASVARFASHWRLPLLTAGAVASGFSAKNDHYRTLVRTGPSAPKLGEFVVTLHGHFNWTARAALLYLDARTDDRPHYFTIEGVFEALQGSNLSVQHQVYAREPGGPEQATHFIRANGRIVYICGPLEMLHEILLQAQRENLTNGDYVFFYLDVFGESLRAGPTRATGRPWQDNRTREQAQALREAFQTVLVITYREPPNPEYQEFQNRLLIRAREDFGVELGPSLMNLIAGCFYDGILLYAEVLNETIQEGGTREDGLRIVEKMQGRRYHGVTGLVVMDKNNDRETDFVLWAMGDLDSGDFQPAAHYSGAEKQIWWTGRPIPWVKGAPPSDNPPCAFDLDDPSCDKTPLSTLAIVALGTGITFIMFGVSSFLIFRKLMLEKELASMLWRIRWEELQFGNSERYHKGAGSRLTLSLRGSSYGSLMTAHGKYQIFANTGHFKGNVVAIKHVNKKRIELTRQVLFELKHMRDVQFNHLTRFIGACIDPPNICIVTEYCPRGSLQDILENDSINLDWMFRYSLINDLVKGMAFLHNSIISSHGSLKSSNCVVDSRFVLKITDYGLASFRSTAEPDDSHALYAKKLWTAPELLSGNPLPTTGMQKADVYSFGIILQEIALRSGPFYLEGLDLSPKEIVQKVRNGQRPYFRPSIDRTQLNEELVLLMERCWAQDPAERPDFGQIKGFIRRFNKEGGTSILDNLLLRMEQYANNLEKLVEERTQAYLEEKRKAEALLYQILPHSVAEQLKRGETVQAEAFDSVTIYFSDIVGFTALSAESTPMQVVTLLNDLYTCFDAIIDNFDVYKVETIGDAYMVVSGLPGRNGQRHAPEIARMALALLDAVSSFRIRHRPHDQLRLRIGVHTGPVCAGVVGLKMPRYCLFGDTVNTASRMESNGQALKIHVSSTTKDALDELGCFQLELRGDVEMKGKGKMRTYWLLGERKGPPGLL
GC-A act – GC-A stimulated cGMP production enhancers – HEK293 GC-A cells, cGMP TR-FRET, EC30 ANP, primary screen | Atrial natriuretic peptide receptor 1 (Homo sapiens), P16066 | 0% at EC30 ANP, 100% saturating ANP | activation, % at 10 µM | 370,000 compounds, 0.14% hits; in the data active means activation above about 40%
ASAP1 inh – inhibitors of human ASAP1 ArfGAP activity, primary screen, biochemical, fluorescence polarization; Arf-GAP with SH3 domain, ANK repeat and PH domain-containing protein 1 (Homo sapiens), …; ASAP1-stimulated ARF1 GTP hydrolysis, GDP FP detection; inhibition, % at 16.5 µM; 360,000 compounds, 0.19% hits; AID 624377, 2012; in the data active means inhibition above about 25%
ASAP1 inh confirm – ASAP1 GAP activity inhibitors, confirmation, biochemical, fluorescence polarization, human, triplicate; shares compounds with ASAP1 inh; ASAP1-stimulated Arf1 GTPase, GDP fluorescence polarization; inhibition, % at 16.5 µM; 620 compounds, 37% hits; AID 624431, 2012;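 active means mean inhibition over triplicates exceeds the hit threshold derived for the earlier primary screening run, cut at about 25% in these data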
Each line names hits and unclear results; the compound was inactive in the other large screens (follow-up assays come after a bar, where shown). Sampled rows, rich in hits. Any-hit rate of the full collection: about 1.2%.

CSc1nc2n(n1)C(c1cc(Br)ccc1F)C(C(=O)N(C)C)=C(C)N2 (stereo not given)	none
CC[C@H](CO)Oc1cc(NCc2ccc(Cl)c(Cl)c2)c2ncn(C(C)C)c2c1	ASAP1 inh 26.3 (no result: core dimer inh, Fh CTSL1 inh) | ASAP1 inh confirm inactive
COc1cc(C(=O)O/N=C2\C=CC(=O)C=C2C)cc(OC)c1OC	none
CCNC(=O)COC(=O)c1cc(-c2ccco2)nc2ccccc12	none
CC1=NN(c2ccccc2)C(=O)C1N=Nc1cccc(O)c1 (stereo not given)	ASAP1 inh 29.4 | ASAP1 inh confirm inactive
Clc1ccc(OCc2nn3c(-c4ccco4)nnc3s2)c(Cl)c1	ASAP1 inh 25.5 | ASAP1 inh confirm 37.0
CC(OC(=O)CN1C(=O)NC2(CCCC2)C1=O)C(=O)c1ccccc1 (stereo not given)	none
O=C(c1cnn2c(C(F)(F)F)cc(-c3ccc(Br)cc3)nc12)N1CCOCC1	none (no result: core dimer inh, Fh CTSL1 inh)
Cc1ccc2[nH]c(O)c(N=NC(=O)c3ccc(NS(=O)(=O)c4cccs4)cc3)c2c1	ASAP1 inh 28.9 | ASAP1 inh confirm inactive
COC(=O)CCCC1=CC2=CC(=O)C(C)(OC(=O)c3cccs3)C(=O)C2=CN1Cc1ccco1 (stereo not given)	ASAP1 inh 24.9 | ASAP1 inh confirm inactive
O=C(COC(=O)C1CC1)Nc1ncc(C(F)(F)F)cc1Cl	none
CCOC(=O)Cc1nn(Cc2ccccc2)c(=O)c2ccccc12	none
COC(=O)c1ccc(C(=O)OCc2nc3cc4ccccc4cc3[nH]2)cc1	ASAP1 inh 26.3 | ASAP1 inh confirm inactive
Cc1ccc2c(CC(=O)N3CCN(c4ccccc4)CC3)coc2c1	ASAP1 inh 24.8 | ASAP1 inh confirm inactive
S=C(Nc1ccc2nsnc2c1)N1CCCCC1	ASAP1 inh 25.5 | ASAP1 inh confirm inactive
CCc1cccc2c(C(=O)CN3C(=O)NC(C)(c4cccc5ccccc45)C3=O)c[nH]c12 (stereo not given)	ASAP1 inh 31.9 | ASAP1 inh confirm 28.4
COc1ccc2cc(C(=O)Nc3ccc(F)cc3)sc(=O)c2c1OC	ASAP1 inh 26.5 | ASAP1 inh confirm inactive
O=C(COC(=O)c1ccc([N+](=O)[O-])s1)NC(c1ccccc1)c1ccccc1	none
Cn1c(N)c(C(=O)COc2ccc(Cl)cc2Cl)c(=O)n(C)c1=O	none
COc1cccc(-n2nnc3c(=O)n(Cc4ccc(Br)cc4)cnc32)c1	ASAP1 inh 27.5 | ASAP1 inh confirm 34.7
CC1=C/C(=C(/c2cc(C)c(O)c(Br)c2)c2ccccc2S(=O)(=O)O)C=C(Br)C1=O	ARFGAP1 inh 37.5, ASAP1 inh 40.0 | ASAP1 inh confirm 29.6
Cc1ccccc1/C=N/n1c(C2CCCCC2)n[nH]c1=S	none
CCN(c1ccccc1)c1nc(=O)c2cccnc2s1	none
CCn1cc(C(=O)N[C@@H](CCSC)C(=O)NC(C)(C)CO)c(=O)c2cc3c(cc21)OCO3	none
Oc1ccc(Cl)cc1-c1cc(-c2cccc(Br)c2)n[nH]1	ASAP1 inh 27.7 | ASAP1 inh confirm 27.0
O=C(NC1CCCCC1)C1CC(=O)N(CCc2ccc(F)cc2)C1 (stereo not given)	none
COc1ccc(NC(=O)c2cc3c(-c4ccc(OC)c(OC)c4)nn(C)c3s2)cc1OC	ASAP1 inh 32.0 | ASAP1 inh confirm 57.7
O=C(Nc1nc2ccccc2s1)c1cc(-c2ccco2)nc2ccccc12	none
CO[C@@H]1CN(C)C(=O)c2ccc(NC(=O)c3ccccc3F)cc2OC[C@@H](C)N(CC2CCOCC2)C[C@@H]1C	none (no result: core dimer inh, Fh CTSL1 inh)
O=C(CN1CCN(c2ccc([N+](=O)[O-])cc2)CC1)c1ccccc1	none
Cc1cc2c(c(=O)o1)[C@@]1(C(=O)N(C)c3ccccc31)C1=C(CCC1=O)O2	none (no result: core dimer inh, Fh CTSL1 inh)
N#Cc1c2n(c(=S)n(-c3ccccn3)c1=O)CCCCC2	none
Cc1ccccc1S(=O)(=O)Oc1ccc2ccc(O)cc2c1	ASAP1 inh 26.7 | ASAP1 inh confirm inactive
O=C(/C=C/c1ccccc1Cl)NC1CCCCC1	none
O=C(NCC[C@@H]1CC[C@@H](NS(=O)(=O)Cc2ccccc2)[C@@H](CO)O1)C1CC1	ASAP1 inh 25.7 (no result: core dimer inh, Fh CTSL1 inh) | ASAP1 inh confirm inactive
NC(c1csc(Nc2ncccn2)n1)C1CCCCC1 (stereo not given)	none (no result: core dimer inh, Fh CTSL1 inh)
COc1ccc(C(=O)Nc2cccc(-c3cc4ccccc4oc3=O)c2)cc1[N+](=O)[O-]	ASAP1 inh 26.8 | ASAP1 inh confirm 72.3
COc1ccc2cc(C(=O)Nc3ccc(Cl)cc3)sc(=O)c2c1OC	ASAP1 inh 55.9 | ASAP1 inh confirm 55.9
CC1(C)COC(/C=C/c2cccc([N+](=O)[O-])c2)=N1	none
O=C(Nc1ccc2c(c1)OCCO2)C(c1ccncc1)n1c(=O)c(-c2cc3ccccc3[nH]2)nc2ccccc21 (stereo not given)	ASAP1 inh 32.6 (no result: core dimer inh, Fh CTSL1 inh) | ASAP1 inh confirm inactive
CCOC(=O)c1sc(N(Cc2ccccc2)C(=O)COC(=O)c2ccc(O)cc2)nc1C	ASAP1 inh 26.5 | ASAP1 inh confirm inactive
CC(C)(C)OC(=O)N[C@@H](COCc1ccccc1)C(=O)N[C@@H](CO)[C@H](O)[C@@H]1C[C@@H]1C(=O)NC1CC1	none
CNc1ccc(/C=C(\CCC(=O)O)c2nc3ccccc3s2)cc1[N+](=O)[O-]	ASAP1 inh 29.6 | ASAP1 inh confirm 52.4
Cn1c(SCC(=O)NNC(=O)c2ccccc2)nnc1C1CC1	none
CCN(CC)S(=O)(=O)c1cc(C(=O)O)ccc1OC	none
CC(CCc1ccco1)NC(=O)c1cccc2c1C(=O)N(C1CCCCC1)C2 (stereo not given)	none
COc1ccc(Cl)c(-c2cc(C(=O)Nc3ccc(C)c(NS(C)(=O)=O)c3)[nH]n2)c1	ASAP1 inh 25.6 (no result: core dimer inh, Fh CTSL1 inh) | ASAP1 inh confirm inactive
COc1cccc(-n2nnc3c(=O)n(CC(=O)Nc4ccccc4C)cnc32)c1	ASAP1 inh 32.1 | ASAP1 inh confirm inactive
Nc1c(C(=O)NCc2ccc3c(c2)OCO3)c2nc3ccccc3nc2n1CCCN1CCOCC1	ASAP1 inh 34.4 | ASAP1 inh confirm inactive
COc1cc2sc(-c3ccc(S(C)(=O)=O)cc3)c(C#CCO)c2cc1OC	ASAP1 inh 30.2 (no result: core dimer inh, Fh CTSL1 inh) | ASAP1 inh confirm inactive
